According to ChEMBL document CHEMBL4673227, “Development of Gleevec Analogues for Reducing Production of β-Amyloid Peptides through Shifting β-Cleavage of Amyloid Precursor Proteins” (J Med Chem, 2019):
The source made the active and inactive calls. The rule behind the calls is not given here.

Experiments:
[1] = Drug level in C57BL/6J mouse plasma at 50 mg/kg, ip measured after 4 hrs by LC-MS/MS analysis; assay type: ADME, organism-based
Outline: (§1)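 Mesylate salts in water ([…], 125 μL) given i.p. at 50 or 150 mg/kg to 8-week-old male C57BL/6J mice. Brain and plasma harvested 4 h post-dose and snap-frozen. Brain homogenized and extracted twice with ethanol, plasma extracted with acetonitrile, both with internal standard. Drug quantified by LC-MS/MS; n = 3 or 4.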

[2] = Stability in mouse liver microsomes assessed as parent compound remaining level at 1 uM after 1 hrs by HPLC-MS/MS analysis; assay type: ADME, Microsome; details: read-out: Stabilty
[3] = Stability in human liver microsomes assessed as parent compound remaining level at 1 uM after 0.5 hrs by HPLC-MS/MS analysis; assay type: ADME, Microsome; details: read-out: Stabilty
[4] = Stability in mouse liver microsomes assessed as parent compound remaining level at 10 uM after 1 hrs by HPLC-MS/MS analysis; assay type: ADME, Microsome; details: read-out: Stabilty
[5] = Stability in human liver microsomes assessed as parent compound remaining level at 10 uM after 1 hrs by HPLC-MS/MS analysis; assay type: ADME, Microsome; details: read-out: Stabilty
[6] = Stability in human liver microsomes assessed as parent compound remaining level at 1 uM after 1 hrs by HPLC-MS/MS analysis; assay type: ADME, Microsome; details: read-out: Stabilty
[7] = Stability in mouse liver microsomes assessed as parent compound remaining level at 1 uM after 0.5 hrs by HPLC-MS/MS analysis; assay type: ADME, Microsome; details: read-out: Stabilty
[8] = Stability in human liver microsomes assessed as parent compound remaining level at 10 uM after 0.5 hrs by HPLC-MS/MS analysis; assay type: ADME, Microsome; details: read-out: Stabilty
[9] = Stability in mouse liver microsomes assessed as parent compound remaining level at 10 uM after 0.5 hrs by HPLC-MS/MS analysis; assay type: ADME, Microsome; details: read-out: Stabilty
[10] = Drug level in C57BL/6J mouse brain at 50 mg/kg, ip measured after 4 hrs by LC-MS/MS analysis; assay type: ADME, organism-based; details: read-out: Drug uptake; outline: as §1
[11] = tested on: N2a695; assay: Inhibition of beta secretase in mouse N2a695 cells assessed as reduction in A-beta 40 levels at 5 to 10 uM incubated for 5 hrs by ELISA; assay type: cell-based; details: dose 5-10 µM
Outline: (§2)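 Mouse N2a695 cells (N2a overexpressing human APP695), grown in Opti-MEM/DMEM with 5% FBS and geneticin at 37 °C, 5% CO₂. Cells seeded overnight in 6-well plates, >95% confluent, then given fresh medium with compounds (2.5–10 μM, diluted from DMSO stocks) for 5 h. Secreted Aβ40/Aβ42 measured by ELISA or MSD ELISA against DMSO control; 2–3 experiments averaged.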

[12] = tested on: N2a695; assay: Inhibition of beta secretase in mouse N2a695 cells assessed as reduction in A-beta 42 levels at 5 to 10 uM incubated for 5 hrs by ELISA; assay type: cell-based; details: dose 5-10 µM; outline: as §2
[13] = Inhibition of beta secretase in mouse N2a695 cells assessed as reduction in A-beta 40 levels incubated for 5 hrs by ELISA; assay type: cell-based; details: N2a695, 5 h; outline: as §2
[14] = Toxicity in mouse N2a695 cells assessed as reduction in cell viability at 5 to 10 uM incubated for 5 hrs; assay type: cell-based; details: n2a695, 5 h, dose 5-10 µM
Outline: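 N2a cells exposed to compounds at 10 μM for 5 h alongside the Aβ assay. Cell viability/density compared with DMSO control.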

[15] = Inhibition of beta secretase in mouse N2a695 cells assessed as reduction in A-beta 42 levels incubated for 5 hrs by ELISA; assay type: cell-based; details: N2a695, 5 h; outline: as §2
[16] = tested on: N2a695; assay: Inhibition of beta secretase in mouse N2a695 cells assessed as reduction in A-beta 42 levels at 5 uM treated 1 hr after BACE IV treatment and further incubated for 5 hrs by ELISA; assay type: cell-based
Outline: (§3)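 N2a695 cells pretreated with BACE IV for 1 h, then treated with compound plus BACE IV for 5 h. Secreted Aβ40 and Aβ42 measured by ELISA.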

[17] = tested on: Mus musculus; assay: Inhibition of FA-soluble A-beta-42 levels in 2xTg AD mouse model at 100 mg/kg, po BID for 4 days and once daily on day 5 by ELISA; assay type: functional, organism-based
Outline: (§4)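 2xTg AD females (APP Swedish/PS1ΔE9), 5 months old, n = 7 per group. 2a-mesylate 20 mg/mL in water with 0.1% methylcellulose, 100 mg/kg by gavage, or vehicle, twice daily 8 h apart for 4 days, then once on day 5. Euthanized 4 h after last dose. Left hemisphere homogenized in 1% Triton X-100 TBS (pH 7.4), then insoluble Aβ extracted with 70% formic acid and measured by ELISA.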

[18] = tested on: N2a695; assay: Inhibition of beta secretase in mouse N2a695 cells assessed as reduction in A-beta 40 levels at 5 uM treated 1 hr after BACE IV treatment and further incubated for 5 hrs by ELISA; assay type: cell-based; outline: as §3
[19] = tested on: Mus musculus; assay: Inhibition of FA-soluble A-beta-40 levels in 2xTg AD mouse model at 100 mg/kg, po BID for 4 days and once daily on day 5 by ELISA; assay type: functional, organism-based; details: time 5.0 day; outline: as §4
[20] = tested on: N2a695; assay: Inhibition of beta secretase in mouse N2a695 cells assessed as reduction in A-beta 42 levels at 10 uM incubated for 5 hrs by ELISA; assay type: cell-based; outline: as §2
[21] = Toxicity in mouse up to 150 mg/kg, po QD for 5 days; assay type: organism-based; details: in vivo, 120 h, time 5 day
Outline: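 Wild-type mice given the compound by oral gavage, increasing amounts up to 150 mg/kg once daily for 5 days. Animals observed for signs of toxicity.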

[22] = Drug level in brain of wild-type mouse at 50 mg/kg, po after 12 hrs by LC-MS/MS analysis; details: in vivo
[23] = Drug level in brain of wild-type mouse at 50 mg/kg, po after 6 hrs by LC-MS/MS analysis; details: in vivo
[24] = Drug level in plasma of wild-type mouse at 50 mg/kg, po after 24 hrs by LC-MS/MS analysis; details: in vivo
[25] = Drug level in plasma of wild-type mouse at 50 mg/kg, po after 12 hrs by LC-MS/MS analysis; details: in vivo
[26] = tested on: N2a; assay: Inhibition of beta secretase in mouse N2a cells expressing FL APP695 assessed as reduction of A-beta levels at 2 uM incubated for 5 hrs by MSD-ELISA
[27] = tested on: N2a; assay: Inhibition of gamma secretase in mouse N2a cells expressing FL APP695 assessed as reduction of A-beta levels at 1 uM incubated for 5 hrs by MSD-ELISA; assay type: cell-based
[28] = Drug level in C57BL/6J mouse brain at 150 mg/kg, ip measured after 4 hrs by LC-MS/MS analysis; assay type: ADME, organism-based; details: read-out: Drug uptake; outline: as §1
[29] = Drug level in C57BL/6J mouse plasma at 150 mg/kg, ip measured after 4 hrs by LC-MS/MS analysis; assay type: ADME, organism-based; outline: as §1
[30] = tested on: N2a; assay: Inhibition of gamma secretase in mouse N2a cells expressing APP-C99 assessed as reduction of A-beta42 levels at 10 uM incubated for 5 hrs by MSD-ELISA relative to control; assay type: cell-based
Outline: (§5)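 N2a cells transfected with plasmids for full-length APP695 or APP-C99. After 48 h, fresh medium with compounds (10 μM) added for 5 h. Supernatant Aβ40, Aβ42, sAPPα and sAPPβ measured by MSD ELISA against DMSO; BACE IV (2 μM) and DAPT (1 μM) run alongside.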

[31] = tested on: N2a; assay: Inhibition of gamma secretase in mouse N2a cells expressing APP-C99 assessed as reduction of A-beta40 levels at 10 uM incubated for 5 hrs by MSD-ELISA relative to control; assay type: cell-based; outline: as §5

Compound | concentration at 4 h [1] [nM] | concentration at 4 h [10] [ng/g] | inhibition [11] | inhibition [12] | IC50 [13] [µM] | Activity [14] | IC50 [15] [µM] | further results
CS(=O)(=O)O.Cc1ccc(NC(=O)c2ccc(CN3CCN(C)CC3)cc2)cc1Nc1nccc(-c2cccnc2)n1 [IMATINIB MESYLATE] | 100 | < 1 |  |  |  |  |  | remaining at 1 h, 1 µM [2]: 1.7%; remaining at 0.5 h, 1 µM [3]: 40.4%; remaining at 1 h, 10 µM [4]: 5.1%; remaining at 1 h, 10 µM [5]: 66.4%; remaining at 1 h, 1 µM [6]: 15.9%; remaining at 0.5 h, 1 µM [7]: 7.3%; remaining at 0.5 h, 10 µM [8]: 95.4%; remaining at 0.5 h, 10 µM [9]: 22.5%
Cc1ccc(NC(=O)c2ccc(N3CCN(C)CC3)cc2)cc1Nc1nccc(-c2cccnc2)n1 | 1000 | 21 | Active | Active | > 5 | Non-Toxic | > 5 | 
Cc1ccc(NC(=O)c2ccc(CCN(C)C)cc2)cc1Nc1nccc(-c2cccnc2)n1 [listing 1 of 2 here] |  |  | Active | Active |  |  |  | inhibition [16]: Active; inhibition [17]: Active; inhibition [18]: Active; inhibition [19]: Active
Cc1ccc(NC(=O)c2ccc(C3CCN(C)CC3)cc2)cc1Nc1nccc(-c2cccnc2)n1 |  | 127 | Active | Active | > 5 | Non-Toxic | > 5 | 
Cc1ccc(NC(=O)c2ccc(CCN)cc2)cc1Nc1nccc(-c2cccnc2)n1 |  |  |  |  |  |  |  | inhibition [20]: Active
Cc1ccc(NC(=O)c2ccc(C3CCCN(C)C3)cc2)cc1Nc1nccc(-c2cccnc2)n1 (configuration not stated) | 2300 | 39 | Active | Active | > 5 | Non-Toxic | > 5 | 
Cc1ccc(NC(=O)c2ccc(CCN(C)C)cc2)cc1Nc1nccc(-c2cccnc2)n1 [listing 2 of 2 here] | 2500 | 27 |  |  | > 5 | Non-Toxic | > 5 | remaining at 1 h, 1 µM [2]: 1.3%; Activity [21]: Non-Toxic; remaining at 0.5 h, 1 µM [3]: 61.9%; remaining at 1 h, 10 µM [4]: 2.3%; remaining at 1 h, 10 µM [5]: 56.5%; remaining at 1 h, 1 µM [6]: 29.2%; remaining at 0.5 h, 1 µM [7]: 7.9%; remaining at 0.5 h, 10 µM [8]: 77.1%; remaining at 0.5 h, 10 µM [9]: 15.1%
CS(=O)(=O)O.Cc1ccc(NC(=O)c2ccc(CCN(C)C)cc2)cc1Nc1nccc(-c2cccnc2)n1 |  |  |  |  |  |  |  | Drug uptake [22]: Not Active; Drug uptake [23]: Active; Drug uptake [24]: Not Active; Drug uptake [25]: Active
C[C@H](NC(=O)Cc1cc(F)cc(F)c1)C(=O)N[C@H](C(=O)OC(C)(C)C)c1ccccc1 |  |  |  |  |  |  |  | inhibition [26]: Active; inhibition [27]: Active
CNCCc1ccc(C(=O)Nc2ccc(C)c(Nc3nccc(-c4cccnc4)n3)c2)cc1 |  |  |  |  |  |  |  | inhibition [20]: Active
Cc1ccc(NC(=O)c2ccc(CCN(C)C)cc2C(F)(F)F)cc1Nc1nccc(-c2cccnc2)n1 |  |  | Active | Active | > 5 | Non-Toxic | > 5 | concentration at 4 h [28]: 60 ng/g; concentration at 4 h [29]: 11600 nM; inhibition [30]: 25%; inhibition [31]: 25%
